Data taken from ChEMBL document CHEMBL4376872, “Scaffold Hopping of Natural Product Evodiamine: Discovery of a Novel Antitumor Scaffold with Excellent Potency against Colon Cancer” (J Med Chem, 2020).
Active and inactive are the calls of the source. The calls are words filed in the database; no cut-off is given here.

Legend:
[1] = target: Protein arginine N-methyltransferase 1 (Homo sapiens) (UniProt Q99873); assay: Inhibition of PRMT1 (unknown origin) using plate-coated histone as substrate at 5 uM incubated for 90 mins in presence of 0.5 uM SAM by AlphaScreen assay relative to control
[2] = target: Poly [ADP-ribose] polymerase 2 (Homo sapiens) (UniProt Q9UGN5); assay: Inhibition of PARP2 (unknown origin) using biotin-NAD+, NAD+ and sIDNA as substrate at 5 uM incubated for 1 hr by ELISA relative to control
Poly [ADP-ribose] polymerase 2 (Homo sapiens), sequence (Q9UGN5 whole entry): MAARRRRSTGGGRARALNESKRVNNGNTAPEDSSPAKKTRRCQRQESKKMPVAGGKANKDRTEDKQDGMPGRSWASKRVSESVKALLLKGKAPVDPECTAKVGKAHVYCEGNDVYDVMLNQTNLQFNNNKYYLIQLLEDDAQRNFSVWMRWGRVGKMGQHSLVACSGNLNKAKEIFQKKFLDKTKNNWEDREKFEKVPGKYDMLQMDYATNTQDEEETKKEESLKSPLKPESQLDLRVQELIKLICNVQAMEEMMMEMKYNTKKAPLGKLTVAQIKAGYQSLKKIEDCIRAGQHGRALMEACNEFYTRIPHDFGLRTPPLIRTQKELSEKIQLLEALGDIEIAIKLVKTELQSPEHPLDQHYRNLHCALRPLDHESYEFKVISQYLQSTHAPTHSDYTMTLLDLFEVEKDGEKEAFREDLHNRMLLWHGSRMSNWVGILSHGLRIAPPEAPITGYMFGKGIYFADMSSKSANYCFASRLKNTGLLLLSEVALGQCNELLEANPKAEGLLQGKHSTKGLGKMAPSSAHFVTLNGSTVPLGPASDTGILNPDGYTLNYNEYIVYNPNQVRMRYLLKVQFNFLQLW

[3] = target: Protein mono-ADP-ribosyltransferase PARP15 (Homo sapiens) (UniProt Q460N3); assay: Inhibition of PARP15 (unknown origin) using biotin-NAD+, NAD+ and sIDNA as substrate at 5 uM incubated for 1 hr by ELISA relative to control
Tubulin (Homo sapiens) = Tubulin (Homo sapiens) (UniProt P68371+Q9H4B7+P0DPH7+P68366+Q13509+Q71U36+P04350+Q3ZCM7+P07437+P68363+Q9BQE3+Q6PEY2+Q13885+Q9BVA1+Q9BUF5); assay: Inhibition of tubulin polymerization in human HCT116 cells assessed as disruption of microtubule by measuring clustered microtubule arrangement in cytosol around the nucleus at 0.4 to 10 uM incubated for 12 hrs by immunofluorescence based analysis; assay type: cell-based
Method in brief: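 HCT116 cells were exposed to several concentrations for 12 h, with paclitaxel as the control. Nuclei were stained with DAPI and microtubules with mouse anti-α-tubulin. Microtubule organization was imaged by laser confocal microscopy.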

HCT-116 [4] = assay: Cell cycle arrest in human HCT116 cells assessed as accumulation in G2 phase at 36 nM incubated for 24 hrs by propidium iodide staining based flow cytometry (reference value: 12.52 %); assay type: functional
HCT-116 [5] = assay: Cell cycle arrest in human HCT116 cells assessed as accumulation in S phase at 12 nM incubated for 24 hrs by propidium iodide staining based flow cytometry (reference value: 42.31 %); assay type: functional
HCT-116 [6] = assay: Cell cycle arrest in human HCT116 cells assessed as accumulation in G2 phase at 12 nM incubated for 24 hrs by propidium iodide staining based flow cytometry (reference value: 12.52 %); assay type: functional
[7] = target: CDK4/Cyclin D3 (Homo sapiens) (UniProt P11802+P30281); assay: Inhibition of CDK4/Cyclin D3 (unknown origin) using Rb as substrate at 5 uM incubated for 40 mins in presence of 10 uM ATP by kinase-Glo luminescence assay relative to control; assay type: protein-complex assay
[8] = target: 3',5'-cyclic-AMP phosphodiesterase 4A (Homo sapiens) (UniProt P27815); assay: Inhibition of PDE4A4 (unknown origin) using FAM-cAMP as substrate at 5 uM incubated for 1 hr by fluorescence polarization assay relative to control
[9] = target: Epidermal growth factor receptor (Homo sapiens) (UniProt P00533); assay: Inhibition of EGFR (unknown origin) using poly (Glu, Tyr) as substrate at 5 uM incubated for 40 mins in presence of 10 uM ATP by kiase-Glo luminescence assay relative to control
Epidermal growth factor receptor (Homo sapiens), sequence (P00533 whole entry): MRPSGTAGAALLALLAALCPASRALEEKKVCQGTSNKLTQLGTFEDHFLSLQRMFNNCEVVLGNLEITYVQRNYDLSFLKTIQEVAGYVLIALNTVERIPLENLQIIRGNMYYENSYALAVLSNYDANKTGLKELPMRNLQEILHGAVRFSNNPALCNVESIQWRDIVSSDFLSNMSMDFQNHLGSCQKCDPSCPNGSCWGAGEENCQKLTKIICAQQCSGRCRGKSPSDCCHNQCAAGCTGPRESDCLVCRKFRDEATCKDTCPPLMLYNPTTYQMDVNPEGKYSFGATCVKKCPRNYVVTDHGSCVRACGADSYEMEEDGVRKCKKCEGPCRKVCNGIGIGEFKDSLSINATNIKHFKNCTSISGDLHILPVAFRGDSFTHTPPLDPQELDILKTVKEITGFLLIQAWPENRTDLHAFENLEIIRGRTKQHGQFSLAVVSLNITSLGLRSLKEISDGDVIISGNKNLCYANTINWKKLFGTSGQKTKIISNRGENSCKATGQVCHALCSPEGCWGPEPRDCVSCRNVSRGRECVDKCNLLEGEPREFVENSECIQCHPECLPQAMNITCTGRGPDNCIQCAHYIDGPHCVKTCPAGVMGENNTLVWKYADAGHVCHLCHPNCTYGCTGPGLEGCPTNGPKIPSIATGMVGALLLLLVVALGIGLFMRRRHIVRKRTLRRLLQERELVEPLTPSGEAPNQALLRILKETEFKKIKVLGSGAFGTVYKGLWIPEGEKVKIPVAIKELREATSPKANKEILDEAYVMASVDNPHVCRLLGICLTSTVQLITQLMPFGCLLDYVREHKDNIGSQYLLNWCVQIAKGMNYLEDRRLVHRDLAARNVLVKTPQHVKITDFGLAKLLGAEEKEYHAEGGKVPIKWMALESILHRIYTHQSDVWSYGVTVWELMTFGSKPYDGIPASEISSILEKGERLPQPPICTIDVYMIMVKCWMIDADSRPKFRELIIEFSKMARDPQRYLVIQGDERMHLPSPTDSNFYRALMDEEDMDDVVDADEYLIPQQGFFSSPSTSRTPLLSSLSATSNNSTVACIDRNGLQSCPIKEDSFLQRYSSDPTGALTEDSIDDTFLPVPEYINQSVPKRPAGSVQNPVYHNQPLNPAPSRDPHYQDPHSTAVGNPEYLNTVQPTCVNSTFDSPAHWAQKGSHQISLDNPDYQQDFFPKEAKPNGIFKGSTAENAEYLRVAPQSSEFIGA

HCT-116 [10] = assay: Cell cycle arrest in human HCT116 cells assessed as accumulation in S phase at 4 nM incubated for 24 hrs by propidium iodide staining based flow cytometry (reference value: 42.31 %); assay type: functional
[11] = target: Histone-lysine N-methyltransferase EZH2 (Homo sapiens) (UniProt Q15910); assay: Inhibition of EZH2 (unknown origin) using plate-coated histone as substrate at 5 uM incubated for 90 mins in presence of 5 uM SAM by AlphaScreen assay relative to control
Histone-lysine N-methyltransferase EZH2 (Homo sapiens), sequence (Q15910 whole entry, looked up): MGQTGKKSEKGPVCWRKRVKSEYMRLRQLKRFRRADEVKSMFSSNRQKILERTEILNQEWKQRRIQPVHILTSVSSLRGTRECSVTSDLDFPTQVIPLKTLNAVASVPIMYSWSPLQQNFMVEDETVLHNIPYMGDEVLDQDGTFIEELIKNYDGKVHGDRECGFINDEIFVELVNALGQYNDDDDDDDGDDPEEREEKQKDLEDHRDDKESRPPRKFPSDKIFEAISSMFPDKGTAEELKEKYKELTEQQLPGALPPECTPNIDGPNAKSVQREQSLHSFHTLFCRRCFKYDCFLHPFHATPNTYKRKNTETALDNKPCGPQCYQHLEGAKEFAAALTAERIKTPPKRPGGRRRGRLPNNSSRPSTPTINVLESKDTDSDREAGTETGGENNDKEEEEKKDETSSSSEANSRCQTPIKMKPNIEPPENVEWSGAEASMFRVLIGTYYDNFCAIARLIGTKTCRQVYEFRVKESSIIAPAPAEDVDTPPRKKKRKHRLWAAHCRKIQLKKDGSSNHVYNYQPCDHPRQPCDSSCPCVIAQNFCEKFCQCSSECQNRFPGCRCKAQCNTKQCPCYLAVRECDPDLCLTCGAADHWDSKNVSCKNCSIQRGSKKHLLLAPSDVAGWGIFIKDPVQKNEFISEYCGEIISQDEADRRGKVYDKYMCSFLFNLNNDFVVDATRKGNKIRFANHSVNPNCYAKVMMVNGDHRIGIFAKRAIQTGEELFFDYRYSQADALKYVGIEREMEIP

[12] = target: NAD-dependent protein deacetylase sirtuin-1 (Homo sapiens) (UniProt Q96EB6); assay: Inhibition of N-terminal His tagged recombinant human SIRT1 (193 to end residues) expressed in baculovirus infected Sf9 cells using HDAC substrate 1 as substrate at 5 uM incubated for 30 mins by fluorescence based analysis relative to control
NAD-dependent protein deacetylase sirtuin-1 (Homo sapiens), sequence (Q96EB6 whole entry): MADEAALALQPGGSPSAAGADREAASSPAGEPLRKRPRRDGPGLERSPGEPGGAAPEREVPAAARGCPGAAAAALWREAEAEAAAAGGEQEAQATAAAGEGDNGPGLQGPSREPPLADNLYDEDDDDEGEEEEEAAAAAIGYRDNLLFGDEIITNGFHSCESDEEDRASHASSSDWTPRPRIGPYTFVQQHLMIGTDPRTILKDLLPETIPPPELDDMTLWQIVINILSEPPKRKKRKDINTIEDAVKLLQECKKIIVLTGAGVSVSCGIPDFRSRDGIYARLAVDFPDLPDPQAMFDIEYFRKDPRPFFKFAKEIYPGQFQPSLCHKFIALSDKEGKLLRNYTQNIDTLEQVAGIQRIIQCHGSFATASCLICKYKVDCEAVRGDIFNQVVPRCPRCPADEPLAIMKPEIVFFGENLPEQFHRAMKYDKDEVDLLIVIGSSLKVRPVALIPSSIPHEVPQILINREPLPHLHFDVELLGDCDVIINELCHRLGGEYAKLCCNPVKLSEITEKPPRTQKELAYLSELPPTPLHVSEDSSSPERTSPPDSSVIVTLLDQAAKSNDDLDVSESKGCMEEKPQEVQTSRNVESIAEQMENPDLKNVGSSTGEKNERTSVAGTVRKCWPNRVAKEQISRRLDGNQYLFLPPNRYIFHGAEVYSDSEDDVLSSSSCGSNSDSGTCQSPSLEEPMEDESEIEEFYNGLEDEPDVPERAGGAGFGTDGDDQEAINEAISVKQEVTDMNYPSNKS

A549 = assay: Antiproliferative activity against human A549 cells assessed as reduction in cell viability incubated for 72 hrs by CCK8 assay; assay type: functional, cell-based; conditions: A549, 72 h
[13] = target: DNA topoisomerase 2-alpha (Homo sapiens) (UniProt P11388); assay: Inhibition of human Top2alpha assessed as decrease in relaxation of supercoiled pBR322 plasmid DNA at 100 uM using supercoiled pBR322 plasmid DNA as substrate incubated for 30 mins by agarose gel electrophoresis analysis
[14] = target: Histone deacetylase 3/Nuclear receptor corepressor 2 (HDAC3/NCoR2) (Homo sapiens) (UniProt O15379+Q9Y618); assay: Inhibition of C-terminal His-tagged recombinant human HDAC3 (1 to 428 residues)/N-terminal GST-tagged recombinat human NCoR2 (395 to 489 residues) co-expressed in baculovirus infected Sf9 cells using histone peptide 3 as substrate at 5 uM incubated for 30 mins by fluorescence analysis
NCI-H446 = assay: Antiproliferative activity against human NCI-H446 cells assessed as reduction in cell viability incubated for 72 hrs by CCK8 assay; assay type: functional, cell-based; conditions: NCI-H446, 72 h
HCT-116 [15] = assay: Cell cycle arrest in human HCT116 cells assessed as accumulation in G2 phase at 4 nM incubated for 24 hrs by propidium iodide staining based flow cytometry (reference value: 12.52 %); assay type: functional
Homo sapiens = organism: Homo sapiens; assay: Inhibition of PDE4D7 (unknown origin) using FAM-cAMP as substrate at 5 uM incubated for 1 hr by fluorescence polarization assay relative to control
HCT-116 [16] = assay: Induction of apoptosis in human HCT116 cells at 1 uM incubated for 24 hrs by annexin V-FITC and propidium iodide staining based flow cytometry (reference value: 0.86 %); assay type: functional
[17] = target: N-lysine methyltransferase KMT5A (Homo sapiens) (UniProt Q9NQR1); assay: Inhibition of SET8 (unknown origin) using plate-coated histone as substrate at 5 uM incubated for 90 mins in presence of 10 uM SAM by AlphaScreen assay relative to control
[18] = target: DNMT3A2/3L complex (Homo sapiens) (UniProt Q9Y6K1+Q9UJW3); assay: Inhibition of DNMT3a/3L (unknown origin) using poly(dIdC) as substrate at 5 uM incubated for 3 hrs in presence of 20 uM SAM by fluorescence analysis; assay type: protein-complex assay
[19] = target: Tyrosine-protein kinase ABL1 (Homo sapiens) (UniProt P00519); assay: Inhibition of Abl (unknown origin) using Abltide as substrate at 5 uM incubated for 40 mins in presence of 10 uM ATP by kiase-Glo luminescence assay relative to control
Tyrosine-protein kinase ABL1 (Homo sapiens), sequence (P00519 whole entry): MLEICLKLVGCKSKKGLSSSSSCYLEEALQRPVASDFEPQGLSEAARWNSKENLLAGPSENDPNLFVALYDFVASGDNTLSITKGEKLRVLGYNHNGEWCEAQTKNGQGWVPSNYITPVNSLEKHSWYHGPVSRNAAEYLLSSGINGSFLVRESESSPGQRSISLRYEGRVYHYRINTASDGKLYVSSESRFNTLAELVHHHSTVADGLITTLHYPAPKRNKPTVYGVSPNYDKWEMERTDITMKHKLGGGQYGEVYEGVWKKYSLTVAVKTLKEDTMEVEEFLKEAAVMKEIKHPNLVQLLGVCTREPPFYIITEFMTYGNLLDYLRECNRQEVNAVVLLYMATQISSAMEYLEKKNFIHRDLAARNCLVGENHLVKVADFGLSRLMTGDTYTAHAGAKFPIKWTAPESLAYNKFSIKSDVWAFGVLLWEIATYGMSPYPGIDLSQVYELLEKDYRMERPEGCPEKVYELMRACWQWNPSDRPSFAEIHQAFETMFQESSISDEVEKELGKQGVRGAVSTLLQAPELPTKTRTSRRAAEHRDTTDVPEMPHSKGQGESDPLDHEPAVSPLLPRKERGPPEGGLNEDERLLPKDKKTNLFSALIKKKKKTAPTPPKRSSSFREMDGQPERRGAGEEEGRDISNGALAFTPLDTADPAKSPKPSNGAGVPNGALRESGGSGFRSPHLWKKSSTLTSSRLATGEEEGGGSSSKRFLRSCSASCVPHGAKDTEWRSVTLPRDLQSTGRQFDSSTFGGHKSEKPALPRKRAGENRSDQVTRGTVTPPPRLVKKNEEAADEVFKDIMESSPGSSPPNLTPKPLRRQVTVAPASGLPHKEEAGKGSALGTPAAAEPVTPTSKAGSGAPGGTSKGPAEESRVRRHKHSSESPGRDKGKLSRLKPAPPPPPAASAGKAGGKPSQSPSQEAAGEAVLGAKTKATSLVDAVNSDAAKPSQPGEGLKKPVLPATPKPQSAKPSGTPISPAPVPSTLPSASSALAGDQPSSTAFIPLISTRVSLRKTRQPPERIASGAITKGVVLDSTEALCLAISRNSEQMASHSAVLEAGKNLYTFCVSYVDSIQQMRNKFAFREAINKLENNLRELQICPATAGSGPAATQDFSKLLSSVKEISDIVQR

[20] = Antiproliferative activity against human SW579 cells assessed as reduction in cell viability incubated for 72 hrs by CCK8 assay; assay type: functional, cell-based; conditions: SW579, 72 h
[21] = target: 72 kDa type IV collagenase (Homo sapiens) (UniProt P08253); assay: Inhibition of MMP2 (unknown origin) using Mca-PLGLDpaAR as substrate at 5 uM preincubated with enzyme for 2 hrs followed by incubation with substrate for 15 mins by fluorescence based analysis relative to control
72 kDa type IV collagenase (Homo sapiens), sequence (P08253 110-660 limits assumed): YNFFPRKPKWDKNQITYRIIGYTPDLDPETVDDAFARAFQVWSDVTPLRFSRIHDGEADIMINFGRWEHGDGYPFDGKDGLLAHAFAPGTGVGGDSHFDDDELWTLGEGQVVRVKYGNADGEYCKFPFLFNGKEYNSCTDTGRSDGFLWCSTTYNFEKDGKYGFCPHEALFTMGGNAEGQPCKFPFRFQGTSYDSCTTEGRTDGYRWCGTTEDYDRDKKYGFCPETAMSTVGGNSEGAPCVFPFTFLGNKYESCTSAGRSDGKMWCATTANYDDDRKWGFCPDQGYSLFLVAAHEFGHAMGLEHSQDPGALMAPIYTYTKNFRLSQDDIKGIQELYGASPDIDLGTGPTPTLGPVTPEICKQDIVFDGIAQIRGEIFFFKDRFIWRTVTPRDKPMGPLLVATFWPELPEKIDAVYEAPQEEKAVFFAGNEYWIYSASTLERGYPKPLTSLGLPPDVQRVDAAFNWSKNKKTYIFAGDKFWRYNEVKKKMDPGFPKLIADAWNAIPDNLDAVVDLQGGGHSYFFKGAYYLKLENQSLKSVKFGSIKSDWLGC

HCT-116 [22] = assay: Induction of apoptosis in human HCT116 cells incubated for 24 hrs by annexin V-FITC and propidium iodide staining based flow cytometry; assay type: functional, cell-based
HCT-116 [23] = assay: Antiproliferative activity against human HCT116 cells assessed as reduction in cell viability incubated for 72 hrs by CCK8 assay; assay type: functional, cell-based; conditions: HCT-116, 72 h

Structure (SMILES): COc1ccc2c(c1)cc1n2CCN2C(=O)c3cc(F)ccc3N(C)C12 (configuration not stated)
- inhibition [1]: < 20%
- inhibition [2]: < 20%
- inhibition [3]: < 20%
- inhibition (Tubulin (Homo sapiens)): Active
- Activity (HCT-116 [4]): 84.13%
- Activity (HCT-116 [5]): 40.44%
- Activity (HCT-116 [6]): 35.49%
- inhibition [7]: < 20%
- inhibition [8]: < 20%
- inhibition [9]: < 20%
- Activity (HCT-116 [10]): 39.26%
- inhibition [11]: < 20%
- inhibition [12]: < 20%
- IC50 (A549): 159 µM
- inhibition [13]: inactive
- inhibition [14]: < 20%
- IC50 (NCI-H446): > 200 µM
- Activity (HCT-116 [15]): 17.73%
- inhibition (Homo sapiens): < 20%
- Activity (HCT-116 [16]): 52%
- inhibition [17]: < 20%
- inhibition [18]: < 20%
- inhibition [19]: < 20%
- IC50 [20]: 6.1 µM
- inhibition [21]: < 20%
- Activity (HCT-116 [22]): Dose-dependent effect
- IC50 (HCT-116 [23]): 0.002 µM
